Experimental data reported in ChEMBL document CHEMBL1275462 (Antimicrob Agents Chemother, 2008).
Active and inactive are the calls of the source.

Legend:
Staphylococcus aureus [1] = experiment: Antimicrobial activity against methicillin-resistant Staphylococcus aureus BK2464 by Etest; assay type: functional
In short: (§1)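 Etest (manufacturer's method) and population analysis: overnight cultures serially diluted and plated on TSA with increasing oxacillin or BPR, CFU counted after 48 h at 37°C. Colonies from subpopulations growing at high oxacillin or BPR were picked, restreaked on antibiotic-free TSA for three passages, then retested by population analysis.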

Staphylococcus aureus [2] = experiment: Antimicrobial activity against methicillin-resistant Staphylococcus aureus HAR24 assessed as concentration required for minimum inhibition of BRP-resistant subpopulation growth; assay type: functional; in short: as §1
Staphylococcus aureus [3] = experiment: Antimicrobial activity against methicillin-resistant Staphylococcus aureus BK2529 assessed as concentration required for minimum inhibition of oxacillin-resistant subpopulation growth by Etest; assay type: functional; in short: as §1
Staphylococcus aureus [4] = experiment: Antimicrobial activity against methicillin-resistant Staphylococcus aureus HAR24 assessed as concentration required for bacterial subpopulation growth; assay type: functional; in short: as §1
Staphylococcus aureus [5] = experiment: Antimicrobial activity against methicillin-resistant Staphylococcus aureus USA300 by Etest; assay type: functional; in short: as §1
Staphylococcus aureus [6] = experiment: Antimicrobial activity against methicillin-resistant Staphylococcus aureus HDE288 by Etest; assay type: functional; in short: as §1
Staphylococcus aureus [7] = experiment: Antimicrobial activity against methicillin-resistant Staphylococcus aureus HDE288 assessed as concentration required for bacterial subpopulation growth; assay type: functional; in short: as §1
Staphylococcus aureus [8] = experiment: Antimicrobial activity against vancomycin-intermediate Staphylococcus aureus Mu50 by Etest; assay type: functional
In short: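 Etest and population analysis: overnight cultures plated on TSA with increasing vancomycin, oxacillin or BPR, CFU counted after 48 h at 37°C. For VRSA strains, vancomycin plates also run with constant 1 µg/ml BPR. Vancomycin Etest read after overnight 37°C incubation on TSA with or without 1 µg/ml BPR.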

Staphylococcus aureus [9] = experiment: Antimicrobial activity against methicillin-resistant Staphylococcus aureus BK2464 assessed as concentration required for bacterial subpopulation growth; assay type: functional; in short: as §1
Staphylococcus aureus [10] = experiment: Antimicrobial activity against methicillin-resistant Staphylococcus aureus HU25 by Etest; assay type: functional; in short: as §1
Staphylococcus aureus [11] = experiment: Antimicrobial activity against methicillin-resistant Staphylococcus aureus E2125 assessed as concentration required for bacterial subpopulation growth; assay type: functional; in short: as §1
Staphylococcus aureus [12] = experiment: Antimicrobial activity against methicillin-resistant Staphylococcus aureus BK2464 assessed as concentration required for minimum inhibition of oxacillin-resistant subpopulation growth by Etest; assay type: functional; in short: as §1
Staphylococcus aureus [13] = experiment: Antimicrobial activity against methicillin-resistant Staphylococcus aureus BK2464 assessed as concentration required for minimum inhibition of BRP-resistant subpopulation growth by Etest; assay type: functional; in short: as §1
Staphylococcus aureus [14] = experiment: Antimicrobial activity against methicillin-resistant Staphylococcus aureus HAR22 assessed as concentration required for minimum inhibition of oxacillin-resistant subpopulation growth by Etest; assay type: functional; in short: as §1
[15] = target: T1, Penicillin-binding protein 4 (Staphylococcus aureus (strain COL)) (UniProt A0A0H2WY27); experiment: Displacement of benzyl-[14C]penicillin from Staphylococcus aureus PBP4 by in vitro competitive assay; conditions: Staphylococcus aureus subsp. aureus COL
T1 sequence (whole entry): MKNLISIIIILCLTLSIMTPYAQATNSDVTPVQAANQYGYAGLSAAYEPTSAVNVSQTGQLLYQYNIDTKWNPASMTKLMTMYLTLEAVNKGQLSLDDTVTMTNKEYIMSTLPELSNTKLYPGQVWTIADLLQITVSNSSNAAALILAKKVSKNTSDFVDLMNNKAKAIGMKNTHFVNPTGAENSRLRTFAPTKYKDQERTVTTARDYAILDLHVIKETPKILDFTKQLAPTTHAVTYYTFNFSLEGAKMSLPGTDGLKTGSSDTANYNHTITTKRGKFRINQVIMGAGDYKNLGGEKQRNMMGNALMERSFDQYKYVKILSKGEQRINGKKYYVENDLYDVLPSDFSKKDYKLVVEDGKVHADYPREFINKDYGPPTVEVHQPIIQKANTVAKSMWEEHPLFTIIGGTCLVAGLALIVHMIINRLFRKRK
In short: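 Membranes came from late-exponential cells of RU130, a PBP 2 insertional mutant of COL. Samples of 150 µg protein were preincubated with increasing drug concentrations for 10 min at 30°C, then labeled with benzyl[14C]penicillin at 20 µg/ml for 10 min at 37°C. The reaction was stopped with excess unlabeled benzylpenicillin in SDS. Read-out was SDS-PAGE with phosphor-screen exposure for 2 weeks.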

Staphylococcus aureus [16] = experiment: Antimicrobial activity against methicillin-resistant Staphylococcus aureus COL assessed as concentration required for bacterial subpopulation growth; assay type: functional; in short: as §1
Staphylococcus aureus [17] = experiment: Antimicrobial activity against methicillin-resistant Staphylococcus aureus HU25 assessed as concentration required for bacterial subpopulation growth; assay type: functional; in short: as §1
Staphylococcus aureus [18] = experiment: Antimicrobial activity against methicillin-resistant Staphylococcus aureus HPV107 assessed as concentration required for minimum inhibition of oxacillin-resistant subpopulation growth by Etest; assay type: functional; in short: as §1

Nc1nc(/C(=N/O)C(=O)N[C@@H]2C(=O)N3C(C(=O)O)=C(/C=C4\CCN([C@@H]5CCNC5)C4=O)CS[C@H]23)ns1 [CEFTOBIPROLE]
3 µg/mL: Activity (Staphylococcus aureus [2]) | Activity (Staphylococcus aureus [4]) | Activity (Staphylococcus aureus [7]) | MIC (Staphylococcus aureus [8]) | MIC (Staphylococcus aureus [10]) | Activity (Staphylococcus aureus [13]) | Activity (Staphylococcus aureus [16]) | Activity (Staphylococcus aureus [17])
active: Activity [15]
6 µg/mL: Activity (Staphylococcus aureus [11])
0.8 µg/mL: MIC (Staphylococcus aureus [6]) | Activity (Staphylococcus aureus [14]) | Activity (Staphylococcus aureus [18])
1.5 µg/mL: MIC (Staphylococcus aureus [1]) | Activity (Staphylococcus aureus [3]) | MIC (Staphylococcus aureus [5]) | Activity (Staphylococcus aureus [9]) | Activity (Staphylococcus aureus [12])
